Reference: PMC9464482 (EuroIntervention : journal of EuroPCR in collaboration with …, 2021)
“Also recorded” adds a separate entry of the source. Like-named read-outs stand apart in the source and are kept apart here.

Tests used:
platelet aggregation = details: cited from earlier work
platelet function [1] = details: ref Bentur et al (submitted), cited from earlier work
platelet function [2] = details: cited from earlier work
[3] = Phase 1, healthy subjects and stable CAD patients on aspirin; cited from earlier work
platelet function [4] = details: Phase 1, sc; cited from earlier work
[5] = assay type: in vivo, human
How it was run: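 STEMI patients in three cohorts received one weight-adjusted subcutaneous injection in the outer upper arm before pPCI, at 0.075, 0.090 or 0.110 mg/kg. Platelet counts were taken pre-dose and at 1, 24 and 72 h post dose. Other blood counts and kidney and liver function analytes were also monitored for tolerability.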

Safety and tolerability = assay type: in vivo, human
platelet function [6] = assay type: in vivo, human; details: 15 minutes post dose
How it was run: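 Patients with STEMI were given one subcutaneous upper-arm injection before pPCI at 0.075, 0.090 or 0.110 mg/kg. Whole blood in 3.2% citrate was sampled pre-dose and at 15, 30, 45, 60, 90, 120 and 180 min, plus 240 min for cohorts 2–3. It was read on the VerifyNow P2Y12 iso-TRAP channel (3-4 μM iso-TRAP) as percent inhibition.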

[7] = Whole blood pharmacokinetics of RUC-4 in STEMI patients; assay type: in vivo, human; details: for maximum blood concentration (Cmax), mean±SD / tmax, median [min-max]: whole blood
platelet function [8] = assay: VerifyNow Base channel; assay type: in vivo, human; details: for Base channel inhibition of platelet function, mean (min-max): 15 minutes post dose
How it was run: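 STEMI patients received a single subcutaneous dose in the upper arm before pPCI (0.075, 0.090 or 0.110 mg/kg cohorts). Citrated (3.2%) whole blood was drawn pre-dose and at 15–180 min, plus 240 min for cohorts 2–3. It was tested in the VerifyNow P2Y12 cartridge Base channel (20 μM iso-TRAP plus PAR-4 activator) as percent inhibition. Time to 50% return of platelet function was also derived.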

[9] = even at peak levels of ticagrelor achieved in vivo, ref Bentur et al (submitted)

CCCCOC(=O)N1CCN(C(=O)[C@H](CP(=O)(O)O)NC(=O)c2cc(N3CC[C@H](OC)C3)nc(-c3ccccc3)n2)CC1 [Selatogrel, selatogrel]
effect on the VerifyNow P2Y12 assay (platelet aggregation; single sc dose prior to PCI, patients with MI): inhibited | duration of effects (platelet aggregation; single sc dose): at least eight hours

CCCSc1nc(N[C@@H]2C[C@H]2c2ccc(F)c(F)c2)c2nnn([C@@H]3C[C@H](OCCO)[C@@H](O)[C@H]3O)c2n1 [ticagrelor]
inhibition of the iso-TRAP assay (platelet function [1]; at peak levels of ticagrelor achieved in vivo): about 20% | effect on the Base channel assay (platelet function [2]; [9]): not affected

CC(=O)Oc1ccccc1C(=O)O [aspirin]
effect on the iso-TRAP assay (platelet function [1]; Supplementary Appendix 2): not affected | effect on the Base channel assay (platelet function [2]; [9]): not affected

NCC(=O)Nc1cncc(-c2nn3c(=O)cc(N4CCNCC4)nc3s2)c1 [RUC-4]
dose up to which RUC-4 was well tolerated [3]: up to 0.075 mg/kg | return of platelet function (platelet function [4]): within two hours | time to high-grade inhibition of platelet function (LTA, 20 μM ADP) (platelet function [4]): ≤ 15 min | Haemoglobin (mean, SD) ([5]; 24 hours post dose, Cohort 1 (0.075 mg/kg), pre-dose 14.04 (0.95)): 13.82 (2.15) g/dL | Platelet count (mean, SD) ([5]; 24 hours post dose, Cohort 1 (0.075 mg/kg), pre-dose 226.38 (44.59)): 211.13 (36.22) 109/L | Haemoglobin (mean, SD) ([5]; 24 hours post dose, Cohort 2 (0.090 mg/kg), pre-dose 13.68 (1.17)): 13.93 (1.46) g/dL | Platelet count (mean, SD) ([5]; 24 hours post dose, Cohort 2 (0.090 mg/kg), pre-dose 294.44 (74.60)): 273.00 (71.72) 109/L | Haemoglobin (mean, SD) ([5]; 24 hours post dose, Cohort 3 (0.110 mg/kg), pre-dose 14.31 (1.31)): 13.29 (2.11) g/dL | Platelet count (mean, SD) ([5]; 24 hours post dose, Cohort 3 (0.110 mg/kg), pre-dose 283.44 (60.85)): 238.13 (46.07) 109/L | Haemoglobin (mean, SD) ([5]; 72 hours post dose /discharge, Cohort 1 (0.075 mg/kg), pre-dose 14.04 (0.95)): 14.10 (2.13) g/dL | Platelet count (mean, SD) ([5]; 72 hours post dose /discharge, Cohort 1 (0.075 mg/kg), pre-dose 226.38 (44.59)): 214.88 (49.28) 109/L | Haemoglobin (mean, SD) ([5]; 72 hours post dose /discharge, Cohort 2 (0.090 mg/kg), pre-dose 13.68 (1.17)): 13.96 (1.14) g/dL | Platelet count (mean, SD) ([5]; 72 hours post dose /discharge, Cohort 2 (0.090 mg/kg), pre-dose 294.44 (74.60)): 281.67 (79.81) 109/L | Haemoglobin (mean, SD) ([5]; 72 hours post dose /discharge, Cohort 3 (0.110 mg/kg), pre-dose 14.31 (1.31)): 13.75 (2.24) g/dL | Platelet count (mean, SD) ([5]; 72 hours post dose /discharge, Cohort 3 (0.110 mg/kg), pre-dose 283.44 (60.85)): 229.00 (47.76) 109/L | changes in blood counts, or in kidney or liver function analytes ([5]; all cohorts): no clinically meaningful changes | thrombocytopaenia ([5]; first 72 hours post dose, all patients): No thrombocytopaenia; also recorded: None of the patients included in the study developed thrombocytopaenia; also recorded: did not produce thrombocytopaenia | Number of patients with AEs with fatal outcome/death (Safety and tolerability; 0.075 mg/kg sc): 0 (0%) n/N (%) | Number of patients with AEs with fatal outcome/death (Safety and tolerability; 0.090 mg/kg sc): 0 (0%) n/N (%) | Number of patients with AEs with fatal outcome/death (Safety and tolerability; 0.110 mg/kg sc): 0 (0%) n/N (%) | AEs of special interest: Injection site bruising (Safety and tolerability; Total, all doses): 11 (41%) n/N (%) | AEs of special interest: Injection site reaction (Safety and tolerability; Total, all doses): 1 (4%) n/N (%) | AEs of special interest: Mild access-site bleeding (Safety and tolerability; Total, all doses): 6 (22%) n/N (%) | AEs of special interest: Severe access-site bleeding (Safety and tolerability; Total, all doses): 2 n/N (%) | Bleeding according to BARC classification: 1 (Safety and tolerability; Total, all doses): 13 n/N (%) | Number of patients with AEs with fatal outcome/death (Safety and tolerability; Total, all doses): 0 (0%) n/N (%) | most common AEs (injection site bruising, access-site haematoma or bruising) rated as grade 1 (Safety and tolerability; safety cohort, all doses): 11/16 | bruising at the RUC-4 injection site (Safety and tolerability; safety cohort, all doses, n=27): 41% | vascular access-site haematoma or bruising (Safety and tolerability; safety cohort, all doses, n=27): 30% | inhibition of platelet function, iso-TRAP assay, mean (min-max) (platelet function [6]; 0.075 mg/kg sc): 77.5% [65.7%-90.6%] | patients with high-grade (≥77%) inhibition of the VerifyNow iso-TRAP assay (platelet function [6]; 0.075 mg/kg sc): 3/8 | inhibition of platelet function, iso-TRAP assay, mean (min-max) (platelet function [6]; 0.090 mg/kg sc): 87.5% [73.8%-93.1%] | patients with high-grade (≥77%) inhibition of the VerifyNow iso-TRAP assay (platelet function [6]; 0.090 mg/kg sc): 7/8 | inhibition of platelet function, iso-TRAP assay, mean (min-max) (platelet function [6]; 0.110 mg/kg sc): 91.7% [76.4%-99.3%] | patients with high-grade (≥77%) inhibition of the VerifyNow iso-TRAP assay (platelet function [6]; 0.110 mg/kg sc): 7/8 | time at which maximum whole blood concentrations were reached, mean ([7]; post dose, all cohorts): 20 min | maximum blood concentration (Cmax), mean±SD ([7]; 0.075 mg/kg sc): 96.7 ± 26.0 ng/mL | tmax, median [min-max] ([7]; 0.075 mg/kg sc): 15 [15-16] minutes | maximum blood concentration (Cmax), mean±SD ([7]; 0.090 mg/kg sc): 152.4 ± 114.0 ng/mL | tmax, median [min-max] ([7]; 0.090 mg/kg sc): 15 [14-45] minutes | maximum blood concentration (Cmax), mean±SD ([7]; 0.110 mg/kg sc): 129.8 ± 23.3 ng/mL | tmax, median [min-max] ([7]; 0.110 mg/kg sc): 15 [13-45] minutes | Base channel inhibition of platelet function, mean (min-max) (platelet function [8]; 0.075 mg/kg sc): 86.0% (74.2%-97.7%) | Base channel inhibition of platelet function, mean (min-max) (platelet function [8]; 0.090 mg/kg sc): 92.3% (86.8%-97.1%) | Base channel inhibition of platelet function, mean (min-max) (platelet function [8]; 0.110 mg/kg sc): 93.0% (81.9%-98.6%) | inhibition of the Base channel assay, on average (platelet function [8]; within 15 minutes, sc, all cohorts): more than 90%

CC(=O)Oc1cc2c(s1)CCN(C(C(=O)C1CC1)c1ccccc1F)C2 (centres unmarked) [prasugrel]
effect on the Base channel assay (platelet function [2]; doses that cause near-complete inhibition of the P2Y12 assay): do not inhibit
